Hits are enriched below; roughly 3.5% of the tested compounds scored in any of these assays.
ERAP1 HTS inh: human ERAP1 aminopeptidase inhibitors, primary screen, biochemical, single point, plate reader; Endoplasmic reticulum aminopeptidase 1 (Homo sapiens), Q9NZ08; recombinant ERAP1, Leu-AMC fluorescence, 60 min; inhibition, % at 10.7 µM; 0.15% of 340,000 active; AID 652197, 2013;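 active means mean replicate inhibition of at least 30%, or all replicates individually reaching that 30% level; inactive means mean below 30% and not every replicate reaching it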;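 further: 0% = neutral control wells and 100% = L-leucinethiol positive control wells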
HIV Env fusion: inhibitors of HIV-1 Env-driven cell-cell fusion, primary screen, HeLa-JRFL effector, CEM21 target cells, luciferase. 1.1% of 360,000 active. inhibition, % at 12.3 µM;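 active means mean replicate inhibition score of at least 50 and every replicate individually at or above 50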;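 further: 0% = plate neutral controls and 100% = maraviroc near 300 nM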
PGC1a acetyl inh: inhibitors of PGC1a acetylation signal, primary screen, cell-based, U2OS, AlphaScreen, inhibitor mode | AlphaScreen anti-acetyl-lysine; with virally co-expressed GCN5 acetyltransferase | inhibition, % at 15.6 µM | 0.17% of 350,000 active | AID 651687, 2012;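 active means every replicate shows inhibition of at least 40%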;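 further: 0% = neutral control wells and 100% = positive control wells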
Cneo AK release: Cryptococcus neoformans cell lysis inducers, primary screen, AK release luminescence, single concentration; AID 651654, 2012; lysis activity, % at 15 µM; 0.2% of 360,000 active; C. neoformans lysis, adenylate kinase release luminescence, 4 h; normalised: neutral wells 0, clomiphene wells 100;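 active means mean lysis activity across replicates of at least 80%, whatever share of replicates individually reach that level; inactive means mean lysis activity below 80%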
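Signal: Adenylate kinase release luminescence | Assay system: Log-phase Cryptococcus neoformans yeast cells | Input: Cells at 5 × 10^6 per mL | Buffer or medium: Fresh YPD growth medium | Compound: Single dose | Schedule: Static 4 h at 37 °C with compound, 1 h detection | Controls: Clomiphene | Read-out: Luminescence rise reflecting yeast cell lysis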
FGF22 binding: binders of human FGF22 protein, primary screen, FGF22 synaptogenesis inhibitor project, biophysical, thermal shift, single point; Fibroblast growth factor 22 (Homo sapiens), Q9HCT0; recombinant FGF22 thermal shift, SYPRO orange fluorescence; percent of sucrose octasulfate shift, DMSO zero; activity (Tm shift, normalised), % at 9.99 µM; 1.5% of 340,000 active; AID 651658, 2012;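 active means mean Tm shift, scaled 0 neutral to 100 positive control, at about 1.3% or above, every replicate too, limit read from the data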
Target sequence (Q9HCT0 whole entry, looked up): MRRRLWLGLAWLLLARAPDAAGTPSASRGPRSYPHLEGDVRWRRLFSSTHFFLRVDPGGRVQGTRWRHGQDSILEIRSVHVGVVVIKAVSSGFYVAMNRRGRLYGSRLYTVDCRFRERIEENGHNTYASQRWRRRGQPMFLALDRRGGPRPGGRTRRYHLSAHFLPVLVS
Ecoli rRNA inh: reduced GFP signal of wild-type E. coli, primary screen, bacterial rRNA inhibitor project, GFP/RFP fluorescence, OD600, single point | 1.6% of 350,000 active | E. coli WT GFP vs humanized-ribosome RFP mutants, 24 h; active compounds read low; DMSO median 0, no signal -100 | GFP signal change (wild-type ribosome), % (no concentration beside the values);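 active means significant combined selectivity score with lowered wild-type GFP, culture density cut under 30%, mutant RFP and density less affected; inactive means any of these conditions unmet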
Starred values were filed as active, the others as inactive; ? = inconclusive; nt = not tested or not shown.

SMILES	ERAP1 HTS inh	HIV Env fusion	PGC1a acetyl inh	Cneo AK release	FGF22 binding	Ecoli rRNA inh
O=C(COC(=O)Cc1ccccc1)Nc1ccc(SC(F)F)cc1	1	-15	nt	nt	0	-13
C[C@H]1CCC[C@@H](O)CCC/C=C/c2cc(O)cc(O)c2C(=O)O1	nt	-95	nt	-1	nt	nt
C[C@H]1CN([C@@H](C)CO)C(=O)CCCn2nncc2CO[C@@H]1CN(C)C(=O)Oc1cccc2ccccc12	3	nt	0	-6	0	-2
C[C@H]1CCC/C=C/C2C[C@H](O)CC2[C@H](O)/C=C/C(=O)O1 (some centres undefined)	nt	nt	72*	0	nt	nt
CCCCn1c(=O)c(C(=O)Nc2ncccc2C)c(O)c2ccccc21	-1	?	18	-5	0	3
COc1ccc(Cc2nccc3cc(OC)c(OC)cc23)cc1OC	-3	57*	nt	-1	0	0
CC1CCC/C=C/C2CC(O)CC2C(O)/C=C/C(=O)O1 (centres undefined)	nt	107*	73*	1	nt	nt
C[C@]12CC[C@H]3[C@@H](CCC4=CC(=O)CC[C@@H]43)[C@@H]1CC[C@@H]2O	-1	nt	-28	-2	0	-13
COc1ccc(/C=C/C(=O)c2c(O)n(CCC3=CCCCC3)c(=O)[nH]c2=O)cc1	9	5	nt	nt	0	15
CC(C)OC(=O)Nc1ccc(N=C(N)N[N+](=O)[O-])cc1	0	12	-2	nt	43*	10
C[C@]12CCC3C(CC[C@H]4C[C@@H](O)CC[C@]34C)C1[C@H]1CN=N[C@H]1[C@@H]2O (some centres undefined)	-1	-3	11	nt	0	3
O=C1NC(=O)C2(Cc3ccccc3N3CCCC32)C(=O)N1 (centres undefined)	nt	61*	12	0	nt	nt
COC(=O)C1=C(c2ccc(OC(F)(F)F)cc2)C[C@@H]2CC[C@H]1N2C(=O)N1CCCCC1	0	75*	-11	0	0	-25
O=C(O)c1cc(Oc2ccc(C(F)(F)F)cc2Cl)ccc1[N+](=O)[O-]	-2	nt	-1	-1	0	-53
CCOc1ccc(NC(=O)c2c(O)[nH]c(=O)[nH]c2=O)cc1	-1	-23	-2	-1	0	14
CCOC(=O)c1c(C)n(CC(O)CN2CCOCC2)c2cc(Br)c(OC)cc12 (centres undefined)	-3	-11	-46	nt	0	-42*
CN1/C(=C\C=Nc2ccccc2)C(C)(C)c2ccccc21	nt	64*	-3	-1	nt	nt
CCC(=NCCC(c1ccccc1)c1ccccc1)c1c(O)n(C)c(=O)n(C)c1=O	nt	-60	nt	2	nt	nt
CCC1CN2CCc3cc(OC)c(OC)cc3C2CC1CC1NCCc2c1[nH]c1ccc(O)cc21 (centres undefined)	3	73*	70*	nt	-1	0
O=c1[nH]c2ccccc2n1C1CCN(C(CCc2ccccc2)c2nnnn2Cc2ccccc2)CC1 (centres undefined)	1	66*	103*	0	0	7
CCOC(=O)c1c(C)n(CCN2CCN(C)CC2)c2ccc(OC)cc12	nt	nt	2	5	nt	nt
COc1ccc(-n2nnnc2C(CCSC)N2CCC3(CC2)C(=O)NCN3c2ccccc2)cc1 (centres undefined)	nt	-75	-16	1	0	-21*
C[n+]1c2ccccc2nc2ccc(NCCO)cc21	6	57*	nt	2	0	-1
